As usually defined, the IC50 is the concentration needed to halve the response being measured.

This note sets out measurements from ChEMBL document CHEMBL5046298, “SAR of Novel 3-Arylisoquinolinones: meta-Substitution on the Aryl Ring Dramatically Enhances Antiproliferative Activity through Binding to Microtubules” (J Med Chem, 2022).

The source made the active and inactive calls. The calls are words filed in the database; no cut-off is given here.

Series [1] concerns the target T1, Ribosyldihydronicotinamide dehydrogenase [quinone] (Homo sapiens) (UniProt P16083).
T1 sequence (whole entry): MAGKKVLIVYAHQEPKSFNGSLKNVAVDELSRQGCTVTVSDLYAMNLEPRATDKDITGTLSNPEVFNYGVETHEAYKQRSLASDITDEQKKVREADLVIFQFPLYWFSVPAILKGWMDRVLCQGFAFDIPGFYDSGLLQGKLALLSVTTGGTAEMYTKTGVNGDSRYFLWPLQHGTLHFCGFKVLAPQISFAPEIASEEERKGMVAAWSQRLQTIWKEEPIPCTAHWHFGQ
The series is described as follows: Inhibition of human recombinant NQO2 at upto 100 uM. Particulars: dose microM <=100.

For series [2], the system named is HUVEC. The series is described as follows: Antivascular activity against HUVEC cells assessed as inhibition of capillary like tube formation at 25 uM incubated for 16 hrs by matrigel based bright field microscopic analysis. Format: functional, cell-based. Particulars: Homo sapiens. The procedure, abridged: (§1)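 Tube formation: HUVECs (25×10^3 per well) plated onto gelled Matrigel together with DMSO or test agent (0.5, 1, 2 μM or 25 μM). After 16 h, tube networks were examined by bright-field microscopy at 4×. Three independent experiments.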

In series [3] the test system is HUVEC. The series is described as follows: Disruption of preestablished capillary like tubes in HUVEC cells at 25 uM incubated for 16 hrs by matrigel based bright field microscopic analysis. Format: functional, cell-based. Particulars: Homo sapiens.
Series [4] has as its target T2, Tubulin (Homo sapiens) (UniProt P68371+Q9H4B7+P0DPH7+P68366+Q13509+Q71U36+P04350+Q3ZCM7+P07437+P68363+Q9BQE3+Q6PEY2+Q13885+Q9BVA1+Q9BUF5). The series is described as follows: Inhibition of tubulin (unknown origin) polymerization assessed as reduction in microtubule formation by measuring reduction in absorbance at 10 uM measured every minute for 1 hr in presence of GTP by microplate reader analysis. Format: protein-complex assay. The procedure, abridged: (§2)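 Cell-free turbidity assay: purified bovine tubulin diluted to 60 μM in polymerization buffer with 1 mM GTP, mixed on ice with DMSO or test agent (final 5, 10, 20 μM). […] A350 read every 1 min for 60 min at 37 °C; ΔA calculated relative to time zero.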

In series [5] the test system is HepG2. Description: Induction of cell cycle arrest in human HepG2 cells assessed as increase in sub-G0/G1 cell population at 2 uM measured after 24 hrs by PI staining based flow cytometry. The series is classed as functional.
Series [6] relates to HepG2. Description: Cytotoxicity against human HepG2 cells assessed as inhibition of colony formation at 0.5 to 1 uM incubated for 14 days by methylene blue staining based clonogenic assay. Format: functional, cell-based. As to conditions: dose 0.5-1 µM, time 14.0 day. The procedure, abridged:
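Clonogenic survival: HepG2 seeded as single cells at 1000/well and left 10-12 h to adhere. Treated with DMSO or a concentration range for 14 days, with compound added once. Colonies fixed in 70% ethanol, stained with 0.5% methylene blue, and colonies of ≥50 cells counted. Surviving fraction = treated CFE/control CFE. Three independent experiments.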

The nature of series [7]: Antiproliferative activity against human THLE-3 cells assessed as inhibition of cell proliferation incubated for 24 hrs followed by 72 hrs of compound-free incubation by Sulforhodamine B assay. Format: toxicity, cell-based. In outline: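 SRB growth assay: cells seeded overnight (HepG2 3000, SNU423 2000, MDA-MB-231 1500, MCF-7 2500, A549 1000, HCT116 1000, THLE-3 4000 cells/well), then exposed to a concentration range for 96 h, or 24 h followed by 72 h drug-free. DMSO ≤0.3%. TCA fixation, 0.4% SRB staining, OD at 510 nm. Growth % = OD test/OD control ×100. IC50 from four-parameter fit; at least three independent experiments.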
(The SRB assay estimates cell density from bound dye.)

In series [8] the target is T2, Tubulin (Homo sapiens). The series is described as follows: Inhibition of tubulin (unknown origin) polymerization assessed as reduction in microtubule formation by measuring reduction in absorbance measured every minute for 1 hr in presence of GTP by microplate reader analysis. The series is classed as protein-complex assay. Particulars: dose 5-20 µM. In outline:
as §2

Series [9] deals with HepG2. Description: Induction of cell cycle arrest in human HepG2 cells assessed as decrease in cell proportion at G0/G1 phase at 25 uM measured after 24 hrs by PI staining based flow cytometry. Format: functional. In general terms: A flow cytometer gives signals particle by particle.
In series [10] the test system is SNU-423. The series is described as follows: Induction of apoptosis in human SNU-423 cells assessed as viable cells at 0.5 uM incubated for 24 hrs by Annexin V-APC/PI staining based flow cytometry (reference value: 92.7 %). The series is classed as functional. As to conditions: read-out: Activity.
In series [11] the test system is SNU-423. The series is described as follows: Induction of apoptosis in human SNU-423 cells assessed as early apoptotic cells at 0.5 uM incubated for 24 hrs by Annexin V- APC/PI staining based flow cytometry (reference value: 0.94 %). The series is classed as functional.
Series [12] relates to SNU-423. Description: Induction of apoptosis in human SNU-423 cells assessed as late apoptotic cells at 0.5 uM incubated for 24 hrs by Annexin V-APC/PI staining based flow cytometry (reference value: 0.83 %). The series is classed as functional.
The subject of series [13] is SNU-423. Description: Induction of apoptosis in human SNU-423 cells assessed as viable cells at 1 uM incubated for 24 hrs by Annexin V-APC/PI staining based flow cytometry (reference value: 92.7 %). As to conditions: read-out: Activity. The series is classed as functional.
The subject of series [14] is SNU-423. The series is described as follows: Induction of apoptosis in human SNU-423 cells assessed as early apoptotic cells at 1 uM incubated for 24 hrs by Annexin V-APC/PI staining based flow cytometry (reference value: 0.94 %). Format: functional.
For series [15], the system named is SNU-423. Description: Induction of apoptosis in human SNU-423 cells assessed as necrotic cells at 1 uM incubated for 24 hrs by Annexin V-APC/PI staining based flow cytometry (reference value: 5.74 %). Format: functional.
Series [16] relates to HepG2. Description: Induction of reversible mitotic arrest in human HepG2 cells assessed as restoration of cell population in G0/G1 phase at 2 to 5 uM treated for 24 hrs followed by replacement with fresh medium without compound and further incubated for 24 hrs by PI staining based flow cytometry. Format: functional. Particulars: dose 2-5 µM. The procedure, abridged: (§3)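 HepG2 cells (5×10^5 per dish) treated 24 h, then medium replaced with compound-free medium for a further 24 h. Cells then ethanol-fixed and stained with PI/RNase A for 30 min at 37 °C. 10 000 cells analyzed by flow cytometry; phase percentages by Watson model. Compared with control by one-way ANOVA/Dunnett's.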

Series [17] has as its system HepG2. The series is described as follows: Induction of reversible mitotic arrest in human HepG2 cells assessed as restoration of cell population in S phase at 2 to 5 uM treated for 24 hrs followed by replacement with fresh medium without compound and further incubated for 24 hrs by PI staining based flow cytometry. The series is classed as functional. Particulars: dose 2-5 µM. In outline: as §3

In series [18] the test system is HepG2. Description: Induction of reversible mitotic arrest in human HepG2 cells assessed as restoration of cell population in G2/M phase at 2 to 5 uM treated for 24 hrs followed by replacement with fresh medium without compound and further incubated for 24 hrs by PI staining based flow cytometry. Particulars: dose 2-5 µM. Format: functional. The procedure, abridged:
as §3

The test system of series [19] is HepG2. The series is described as follows: Induction of reversible mitotic arrest in human HepG2 cells assessed as increase in cell population in sub-G0/G1 phase at 2 to 5 uM treated for 24 hrs followed by replacement with fresh medium without compound and further incubated for 24 hrs by PI staining based flow cytometry. As to conditions: dose 2-5 µM. The series is classed as functional. In outline:
as §3

Series [20] relates to HUVEC. Description: Antivascular activity against HUVEC cells assessed as inhibition of capillary like tube formation incubated for 16 hrs by matrigel based bright field microscopic analysis. As to conditions: Homo sapiens, dose 2.0 µM. The series is classed as functional, cell-based. In outline:
as §1

Series [21] concerns HUVEC. Description: Disruption of preestablished capillary like tubes in HUVEC cells incubated for 16 hrs by matrigel based bright field microscopic analysis. The series is classed as functional, cell-based. As to conditions: Homo sapiens, dose 0.5-10 µM.
In series [22] the test system is HUVEC. The series is described as follows: Disruption of preestablished capillary like tubes in HUVEC cells assessed as decrease in tube junctions at 1 to 2 uM incubated for 16 hrs by matrigel based bright field microscopic analysis. As to conditions: Homo sapiens, dose 1-2 µM. Format: functional, cell-based.
Series [23] relates to HUVEC. The series is described as follows: Disruption of preestablished capillary like tubes in HUVEC cells assessed as formation of short distorted tubes at 1 to 2 uM incubated for 16 hrs by matrigel based bright field microscopic analysis. Format: functional, cell-based. Particulars: Homo sapiens, dose 1-2 µM.
Series [24] relates to HUVEC. The series is described as follows: Cytotoxicity against HUVEC cells assessed as reduction in cell proliferation at upto 10 uM incubated for 24 hrs by Sulforhodamine B assay. As to conditions: human. Format: toxicity, cell-based. The procedure, abridged: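 HUVECs plated without Matrigel at 4000 cells/well, allowed to attach overnight, then exposed to a concentration range for 24 h. Growth read by SRB: TCA fixation, 0.4% SRB dye, OD at 510 nm, expressed as % of DMSO control. Mean ± SEM of three independent experiments.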

For series [25], the target named is T2, Tubulin (Homo sapiens). Description: Induction of microtubule disruption in HUVEC cells assessed as shortened microtubules with outer blebbing filled with tubulin at 0.5 to 1 uM incubated for 24 hrs by immunofluorescence based inverted microscopy. As to conditions: dose 0.5-1 µM. Format: cell-based. In outline: (§4)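 HUVECs (2×10^4) adhered overnight on glass slides, no Matrigel. Treated 24 h with 0.5 or 1 μM; colchicine 0.1 μM as positive control. Fixed in 10% formalin, permeabilized with Triton X-100, blocked. Stained with anti-α-tubulin plus Cy5 secondary, phalloidin-Atto 488 for F-actin, and DAPI. Imaged by inverted fluorescence microscopy at 63×. Three independent experiments.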

Series [26] relates to HUVEC. Description: Induction of actin disruption in HUVEC cells assessed as thicker and brighter actin fibers at 0.5 to 1 uM incubated for 24 hrs by phalloidin-Atto 488 staining based inverted microscopy. The series is classed as cell-based. As to conditions: Homo sapiens, dose 0.5-1 µM. The procedure, abridged:
as §4

Series [27] concerns HUVEC. The series is described as follows: Disruption of preestablished capillary like tubes in HUVEC cells assessed as rounded and retracted cells at 0.5 to 1 uM incubated for 16 hrs by matrigel based inverted microscopy. As to conditions: Homo sapiens, dose 0.5-1 µM.

Regarding `COc1ccc(-c2cc3cc(F)ccc3c(=O)[nH]2)cc1`, in series [1], the inhibition entry is “inactive”.

Consider `O=c1[nH]c(-c2ccc(F)cc2)cc2cc(F)ccc12`, for which the inhibition entry in series [1] was “inactive”. Also, the outcome in series [2] and in [3] was inactive.

As to `COC(=O)Nc1nc2cc(C(=O)c3cccs3)ccc2[nH]1`, the inhibition entry in series [4] is “Active”.

For the molecule `O=c1[nH]c(-c2cccc(F)c2)cc2cc(F)ccc12`, the result in series [5], in series [9], in series [16], in series [17], in series [18] and in [19] was Active. Also, the result in series [22], in series [23], in series [25], in series [26] and in [27] was Active. Also, the inhibition result in series [1] was “inactive”. For the same molecule, the inhibition result in series [6] and in [8] was “Active” throughout. Also, the IC50 at 24 h in series [7] is more than 25 µM. In addition, in series [10], the viability at 0.5 µM is 76%. In addition, the Activity is 5.95% in series [11]; 6.47% in series [12]; 15.1% in series [14]; 12.1% in [15]; “Dose-Dependent Effect” in series [20]; “Dose-Dependent Effect” in series [21]. Moreover, the Activity entry in [24] is listed as “Non-Toxic”. Besides, the viability at 1 µM in [13] stood at 60.4%.

On to `CC(=O)O[C@H]1C(=O)[C@@]2(C)[C@H]([C@H](OC(=O)c3ccccc3)[C@]3(O)C[C@H](OC(=O)[C@H](O)[C@@H](NC(=O)c4ccccc4)c4ccccc4)C(C)=C1C3(C)C)[C@]1(OC(C)=O)CO[C@@H]1C[C@@H]2O`, for which the inhibition result in [4] was “inactive”.
